Only some compounds are listed: those with a hit (about 9.6% of all), similar ones and a draw of the others.
TNAP inh hi DEA: TNAP (human) inhibition, high acceptor; P05186; purified TNAP, CDP-star luminescence, 1 M DEA; hit rate 0.03% among 200,000; AID 1135; inhibition, % at 20 µM;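 active = over 50% inhibition of tissue-nonspecific alkaline phosphatase at 20 µM in the single-dose screen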
Target sequence (P05186 whole entry, looked up): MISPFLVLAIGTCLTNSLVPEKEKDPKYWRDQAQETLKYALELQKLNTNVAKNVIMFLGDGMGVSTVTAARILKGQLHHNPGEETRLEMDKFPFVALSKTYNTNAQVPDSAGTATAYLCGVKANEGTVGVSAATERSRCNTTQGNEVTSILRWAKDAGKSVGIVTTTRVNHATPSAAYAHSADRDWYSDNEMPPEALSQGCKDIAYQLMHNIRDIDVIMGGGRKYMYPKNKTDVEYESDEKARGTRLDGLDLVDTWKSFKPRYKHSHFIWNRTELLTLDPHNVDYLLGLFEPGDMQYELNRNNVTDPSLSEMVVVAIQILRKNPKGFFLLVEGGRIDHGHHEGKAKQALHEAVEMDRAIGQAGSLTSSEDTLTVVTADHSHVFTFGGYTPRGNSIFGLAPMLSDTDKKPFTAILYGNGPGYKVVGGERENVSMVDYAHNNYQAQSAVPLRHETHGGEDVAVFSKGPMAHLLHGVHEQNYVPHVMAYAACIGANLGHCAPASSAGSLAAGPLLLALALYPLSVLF
PTEN del growth: PTEN-deleted cell growth suppression. hit rate 1.2% among 140,000. viability, % at 10 µM. HCT116 PTEN-null viability, CellTiter-Glo, 60 h; hits give low values;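 active = viability at or below a set limit, 4 SD under the median of all tested compounds, cut at about 3.7% in these data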;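 note: PTEN knockout HCT116 line with beta catenin targeted HCT116 as companion control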
TNAP inh no acc: blocks human TNAP activity with no phosphate acceptor present. purified TNAP, CDP-star luminescence, 30 min. inhibition, % at 20 µM. AID 1012. P05186. hit rate 0.26% among 200,000;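 active = tissue-nonspecific alkaline phosphatase inhibition above about 50% at 20 µM in the single-dose screen, limit read from the data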
Lmaj promast: reduces viability of Leishmania major promastigotes | resazurin fluorescence viability | inhibition, % at 10 µM | hit rate 9% among 200,000; in the data active = inhibition above about 50%;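 note: promastigotes grown with compound for 44 hours at 28 °C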
TNAP act hiacc: TNAP (human) activation, high acceptor | P05186 | purified TNAP, CDP-star luminescence, 1 M DEA, 30 min; hits give high values; 0 = EDTA background, 1 = DMSO-only activity | activation factor at 20 µM | 200,000 tested, under 10 active;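 active = activation factor at least 2 at 20 µM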
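system = human TNAP | amount = enzyme diluted 1/800 final | reagent = 100 µM CDP-star substrate | signal = luminescent substrate turnover signal | dosing = one dose, 20 µM | benchmarks = EDTA negative control, DMSO positive control | measure = activation factor | timing = 30 min reaction, room temperature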
bCat KO growth: beta-catenin-lacking colon tumor cell growth suppression. viability, % at 10 µM. hit rate 1.5% among 140,000. AID 818. HCT116 beta-catenin knockout viability, CellTiter-Glo, 60 h; hits give low values;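 active = viability at or under a set limit, the compound median less 4 SD, cut at about 6% in these data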
Hits are given with their value; i = inactive; nt = no result given.

SMILES	TNAP inh hi DEA	PTEN del growth	TNAP inh no acc	Lmaj promast	TNAP act hiacc	bCat KO growth
Cc1ccc(S(=O)(=O)Nc2nc3ccccc3nc2NCc2ccc3c(c2)OCO3)cc1C	i	i	i	i	i	i
CCOC(=O)C1CCN(C(=O)NS(=O)(=O)c2ccc(C)cc2)CC1	i	nt	i	i	i	nt
CN(CC(=O)Nc1cccc(F)c1)C(=O)CCCc1cccs1	i	i	i	i	i	i
COc1ccc(NC(=O)COC(=O)/C=C/c2ccc(OC)c(S(=O)(=O)N3CCOCC3)c2)cc1	i	i	i	57	i	i
CCCC(=O)Nc1ccc(C(=O)/C=C/c2ccc(SC)cc2)cc1	i	i	i	i	i	i
COc1ccccc1NS(=O)(=O)c1ccc(Cl)cc1	i	i	i	i	i	i
COc1ccc(-c2nnc(-c3ccc(N)cc3)o2)cc1	i	i	i	100	i	i
COc1ccc(NS(=O)(=O)c2ccc(S(=O)(=O)N3CCCC3)cc2)cc1	i	i	i	52	i	i
COc1ccccc1Cn1c(/C=C/c2ccccc2)nc2ccccc21	i	i	i	i	i	i
CC1CC(NC(=O)Cc2ccc(Br)cc2)CC(C)(C)C1 (centres undefined)	i	i	i	i	i	i
CN1CCc2c(sc3c2C(=O)NC(c2ccc(-c4cccc(Cl)c4)o2)N3)C1 (centres undefined)	i	nt	i	68	i	nt
Cc1ccc(NC(=O)CN(C)C(=O)Cn2ncc(Cl)c(Cl)c2=O)cc1	i	1.0	i	73	i	1.6
COCCn1c(SCC(=O)N2CCc3ccccc3C2)nc2cc(Cl)ccc2c1=O	i	i	i	60	i	i
Cc1ccc(NC(=O)CSc2nc3ccccc3c(=O)n2CCCN2CCCCC2)cc1Cl	i	nt	i	100.5	i	nt
COc1ccc(C)cc1S(=O)(=O)N(CC(=O)N1CCOCC1)Cc1ccccc1	i	i	i	i	i	i
CCOC(=O)c1ccc(N/C(=N\S(=O)(=O)c2ccccc2C)c2ccccc2)cc1	i	i	i	87.8	i	i
CC1CCc2sc(C(=O)OCC(=O)NC(C)C)cc2C1 (centres undefined)	i	nt	i	i	i	nt
COc1ccc(-n2c(COc3cccc4cccnc34)nnc2SCC(=O)O)cc1	i	nt	i	i	i	nt
COc1ccc(C(C[N+](=O)[O-])C2(c3ccc(OC)c(OC)c3)C(=O)c3ccccc3C2=O)cc1 (centres undefined)	i	2.1	i	100	i	2.5
CC(=NCc1cccc(Cl)c1)c1nc(-c2ccco2)oc1O	i	i	i	i	i	i
CC(=O)Nc1cccc(C(=O)/C=C/c2ccc(C)cc2)c1	i	1.9	i	100	i	2.7
CCN1/C(=C/c2ccc3cc(C)ccc3[n+]2CC)Sc2cc(C)ccc21	i	nt	i	100	i	nt
C/C(=N\NC(=O)c1ccc(Cl)c(S(=O)(=O)Nc2ccccc2Cl)c1)c1ccncc1	i	i	i	i	i	i
O=C(COc1ccc(Br)cc1CNC1CCCCC1)NCCc1ccccc1	i	nt	i	93	i	nt
CS(=O)(=O)NN1C(=O)c2ccccc2NC1c1cccs1 (centres undefined)	i	nt	i	i	i	nt
SMILES	TNAP inh hi DEA	PTEN del growth	TNAP inh no acc	Lmaj promast	TNAP act hiacc	bCat KO growth
CC(C)Cn1c2c(c(O)c(C(=O)Nn3c(Cc4ccccc4)nc4ccccc4c3=O)c1=O)CCCC2	i	i	i	74	i	i
CC(C)N1CCC(N2CCN(CCCc3ccccc3)CC2CCO)CC1 (centres undefined)	i	nt	i	i	i	nt
CCOC(=O)C1CCN(C(c2cc3c(C)ccc(C)c3[nH]c2=O)c2nnnn2C2CCCCC2)CC1 (centres undefined)	i	i	i	99	i	i
c1ccc(Oc2cccc(OCCCCN3CCCC3)c2)cc1	i	i	i	99	i	i
c1cncc(C(c2nnnn2C2CCCC2)N2CCCC2)c1 (centres undefined)	i	i	i	i	i	i
C=CCNCCCOc1ccc(Cl)cc1Br	i	i	i	78	i	i
COC(=O)c1ccc2c(c1O)C(=O)c1ccccc1C2=O	i	2.8	i	84	i	4.5
O=C(CCc1ccccc1)NCCc1nc2ccccc2[nH]1	i	nt	i	i	i	nt
CCN(CC)c1cccc(OC2=NS(=O)(=O)c3ccccc32)c1	i	i	i	80.1	i	i
Cc1c(NS(=O)(=O)c2ccc(N(C)C3CCCCC3)c([N+](=O)[O-])c2)c(=O)n(-c2ccccc2)n1C	i	i	i	50	i	i
COc1ccc(C2(O)CCN(Cc3nnnn3Cc3ccc(F)cc3)CC2)cc1	i	i	i	i	i	i
CCOC(=O)C1(CCOc2ccccc2)CCN(Cc2nccn2CC)CC1	i	nt	i	i	i	nt
FCCCOc1ccc(CN2CCN(c3ccccc3F)CC2)cc1	i	nt	i	i	i	nt
N#Cc1ccccc1/C=N/Nc1nc(-c2ccccc2)c2cc(Br)ccc2n1	i	i	i	i	i	2.1
CCOc1cc(OCC)nc(S(C)(=O)=O)n1	i	i	i	i	i	i
Cc1cc(Oc2ccc(=O)n(C)n2)nc(SCc2ccccc2)n1	i	nt	i	i	i	nt
Cc1c(NS(=O)(=O)c2cc(NC(=O)CCN3CCCC(C)C3)ccc2Cl)c(=O)n(-c2ccccc2)n1C (centres undefined)	i	nt	i	i	i	nt
CCOc1ccc(C2CC(c3cccc(C)c3)n3nc(N)nc3N2)cc1 (centres undefined)	i	i	i	i	i	i
O=C(c1ccccc1Cl)N(Cc1ccc(Br)cc1)N1C(=O)CCC1=O	i	nt	i	i	i	nt
O=C(CSc1c2c(nc3cc(Cl)ccc13)CCCC2)NCCN1CCOCC1	i	nt	i	59	i	nt
CC[C@H](C)[C@H](NC(=O)c1ccc(Cl)cc1)C(=O)OCC(=O)c1ccc2c(c1)NC(=O)CO2	i	i	i	100	i	i
O=C1NC(c2ccccc2)=C(c2nc3ccccc3s2)C(c2ccc(F)cc2)N1 (centres undefined)	i	i	i	51	i	i
CC1=C(Cl)C2=NS(=O)(=O)CCN2C=C1Cl	i	nt	i	i	i	nt
COc1cc(/C=N/n2c(-c3ccc4c(c3)NC(=O)CO4)csc2=Nc2cccc(C)c2)ccc1O	i	i	i	91.6	i	i
COc1ccc(OC)c(NC(=O)c2cnc(Nc3ccccc3OC)c3ccccc23)c1	i	i	i	i	i	i
CCOc1ccc(CN2CCCC(CNC(=O)c3ccc(F)cc3)C2)cc1CO (centres undefined)	i	nt	i	i	i	nt
C/C(=N\NC(=O)c1c(Br)cnn1C)c1ccc(NC(=O)c2ccc(F)cc2)cc1	i	nt	i	i	i	nt
Cc1cccc(N=C2NN=C(c3c(C)[nH]c4ccccc34)CS2)c1	i	i	i	i	i	2.7
Cc1cc(Br)ccc1NC(=O)CN1C(=O)C2C3CC(c4ccccc4)C(C3)C2C1=O (centres undefined)	i	i	i	55	i	i

Bioassay records: PubChem, several laboratories
